Experiments:
[1] = system: SF-295; test: Growth inhibition of human SF295 cells assessed as cell growth at 10^-6 M incubated for 48 hrs by sulforhodamine B assay relative to control; assay type: functional; details: SF-295, 48 h, read-out: Activity
[2] = system: SK-OV-3; test: Growth inhibition of human SKOV3 cells assessed as cell growth at 10^-7 M incubated for 48 hrs by sulforhodamine B assay relative to control; assay type: functional; details: SK-OV-3, 48 h, read-out: Activity
[3] = system: ACHN; test: Growth inhibition of human ACHN cells assessed as cell growth at 10^-7 M incubated for 48 hrs by sulforhodamine B assay relative to control; assay type: functional; details: read-out: Activity
[4] = system: HeLa; test: Antiproliferative activity against human HeLa cells after 72 hrs by Coulter counter method; assay type: functional, cell-based
Summary of the method: (§1)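 Cell count assay in 96-well microtiter plates; (5–7.5) × 10⁴ tumor cells per well plus test compound. Cells proliferated at 37 °C in humidified CO₂-controlled atmosphere, 48 h for murine leukemia L1210, 72 h for human lymphocytic CEM and cervix carcinoma HeLa. Counted by Coulter counter; IC₅₀ is the concentration that inhibits proliferation by 50%.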

[5] = system: NCI-H23; test: Growth inhibition of human NCI-H23 cells assessed as cell growth at 10^-7 M incubated for 48 hrs by sulforhodamine B assay relative to control; assay type: functional; details: NCI-H23, 48 h, read-out: Activity
[6] = system: SK-MEL-28; test: Growth inhibition of human SK-MEL-28 cells assessed as cell growth at 10^-6 M incubated for 48 hrs by sulforhodamine B assay relative to control; assay type: functional; details: SK-MEL-28, 48 h, read-out: Activity
[7] = system: UACC-257; test: Growth inhibition of human UACC257 cells assessed as cell growth at 10^-7 M incubated for 48 hrs by sulforhodamine B assay relative to control; assay type: functional; details: UACC-257, 48 h, read-out: Activity
[8] = system: KM12; test: Cytotoxicity against human KM12 cells after 48 hrs by SRB assay; assay type: functional; details: KM12, 48 h
[9] = system: Hs-578T; test: Growth inhibition of human Hs 578T cells assessed as cell growth at 10^-7 M incubated for 48 hrs by sulforhodamine B assay relative to control; assay type: functional; details: read-out: Activity
[10] = system: CCRF-CEM; test: Growth inhibition of human CCRF-CEM cells assessed as cell growth at 10^-6 M incubated for 48 hrs by sulforhodamine B assay relative to control; assay type: functional; details: read-out: Activity
[11] = system: MOLT-4; test: Cytotoxicity against human MOLT4 cells after 48 hrs by SRB assay; assay type: functional; details: MOLT-4, 48 h
[12] = system: NCI/ADR-RES; test: Cytotoxicity against human NCI-ADR-RES cells after 48 hrs by SRB assay; assay type: functional
[13] = system: SN12C; test: Growth inhibition of human SN12C cells assessed as cell growth at 10^-5 M incubated for 48 hrs by sulforhodamine B assay relative to control; assay type: functional; details: read-out: Activity
[14] = system: A549; test: Cytotoxicity against human A549 cells after 48 hrs by SRB assay; assay type: functional; details: A549, 48 h
[15] = system: NCI-H23; test: Growth inhibition of human NCI-H23 cells assessed as cell growth at 10^-8 M incubated for 48 hrs by sulforhodamine B assay relative to control; assay type: functional; details: NCI-H23, 48 h, read-out: Activity
[16] = system: CCRF-CEM; test: Antiproliferative activity against human CEM cells after 72 hrs by Coulter counter method; assay type: functional, cell-based; summary of the method: as §1
[17] = system: M14; test: Growth inhibition of human M14 cells assessed as cell growth at 10^-6 M incubated for 48 hrs by sulforhodamine B assay relative to control; assay type: functional; details: M14, 48 h, read-out: Activity
[18] = system: CCRF-CEM; test: Growth inhibition of human CCRF-CEM cells assessed as cell growth at 10^-5 M incubated for 48 hrs by sulforhodamine B assay relative to control; assay type: functional; details: read-out: Activity
[19] = system: U-251; test: Growth inhibition of human U251 cells assessed as cell growth at 10^-8 M incubated for 48 hrs by sulforhodamine B assay relative to control; assay type: functional; details: U-251, 48 h, read-out: Activity
[20] = system: SF-268; test: Cytotoxicity against human SF268 cells after 48 hrs by SRB assay; assay type: functional; details: SF-268, 48 h
[21] = system: SW-620; test: Growth inhibition of human SW620 cells assessed as cell growth at 10^-8 M incubated for 48 hrs by sulforhodamine B assay relative to control; assay type: functional; details: SW-620, 48 h, read-out: Activity
[22] = system: NCI-H226; test: Growth inhibition of human NCI-H226 cells assessed as cell growth at 10^-6 M incubated for 48 hrs by sulforhodamine B assay relative to control; assay type: functional; details: NCI-H226, 48 h, read-out: Activity
[23] = system: SK-MEL-28; test: Growth inhibition of human SK-MEL-28 cells assessed as cell growth at 10^-5 M incubated for 48 hrs by sulforhodamine B assay relative to control; assay type: functional; details: SK-MEL-28, 48 h, read-out: Activity
[24] = system: KM12; test: Growth inhibition of human KM12 cells assessed as cell growth at 10^-6 M incubated for 48 hrs by sulforhodamine B assay relative to control; assay type: functional; details: KM12, 48 h, read-out: Activity
[25] = system: RXF 393; test: Cytotoxicity against human RXF393 cells after 48 hrs by SRB assay; assay type: functional; details: RXF 393, 48 h
[26] = read-out: pLC50 (the source's name) (converted)
[27] = read-out: LC50 (the source's name)

With `C#C[C@@]1(O)[C@@H](CO)O[C@@H](n2cc(Br)c3c(N)ncnc32)[C@@H]1O` the growth at 1 µM [1] was 24 to 36%, the growth at 0.1 µM [2] was 28 to 62% and the growth at 0.1 µM [3] was 75%. For the same molecule, the IC50 [4] was 93 nM, the growth at 0.1 µM [5] was 61 to 70% and the growth at 1 µM [6] was 61 to 68%. The growth at 0.1 µM [7] was 70 to 93%, the GI50 ([8]; read-out: GI50) was 94.6 to 121 nM and the TGI ([8]; read-out: TGI) was over 100000 nM. The CC50 [8, 26] was over 100000 nM, the TGI ([8]; read-out: pTGI (converted)) was over 100000 nM and the growth at 0.1 µM [9] was 92 to 97%. For the same molecule, the growth at 1 µM [10] was 5 to 11%, the GI50 ([11]; read-out: GI50) was 70.8 to 178 nM and the CC50 [11, 27] was over 100000 nM. It also gave a TGI ([11]; read-out: TGI) of 778 to 100000 nM, a GI50 ([12]; read-out: GI50) of 45.1 to 65.9 nM and a TGI ([12]; read-out: TGI) of 1020 nM. The CC50 [12, 26] was over 100000 nM, the TGI ([12]; read-out: pTGI (converted)) was 1020 nM and the growth at 10 µM [13] was 1 to 3%. For the same molecule, the GI50 ([14]; read-out: GI50) was 90 to 283 nM, the CC50 [14, 26] was over 100000 nM and the growth at 0.01 µM [15] was 90 to 91%. For the same molecule, the IC50 [16] was 30 nM, the growth at 1 µM [17] was 20 to 24% and the growth at 10 µM [18] was 3 to 5%. For the same molecule, the growth at 0.01 µM [19] was 57 to 87%, the GI50 ([20]; read-out: GI50) was 467 to 498 nM and the CC50 [20, 27] was over 100000 nM. It also gave a TGI ([20]; read-out: TGI) of 33200 to 80600 nM, a growth at 0.01 µM [21] of 81 to 89% and a growth at 1 µM [22] of 27 to 66%. The growth at 10 µM [23] was 38 to 40%, the growth at 1 µM [24] was 21 to 26% and the GI50 ([25]; read-out: GI50) was 205 to 479 nM. For the same molecule, the CC50 [25, 27] was over 100000 nM and the TGI ([25]; read-out: TGI) was 653 to 2290 nM.

Source: ChEMBL document CHEMBL4270599, “Synthesis of a 3'-C-ethynyl-β-d-ribofuranose purine nucleoside library: Discovery of C7-deazapurine analogs as potent antiproliferative nucleosides” (Eur J Med Chem, 2018)
